For experiment [1], the system named is Rattus norvegicus. Description: Estrogenicity in rats following 3 x 0.1 mg s.c. over 72h. The format is functional. In a few lines:
(§1)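 Immature Sprague-Dawley female rats, 21–23 days old, seven to nine per group, injected s.c. on 3 consecutive days with test compound suspended in 0.2 mL propylene glycol–saline (1:1 v/v). Vehicle-only controls. Autopsy 24 h after the final dose, uterine wet weight recorded. Agonist activity computed as (C₀ − V)(100)/(E − V), with E the E₂-alone mean.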

Experiment [2] deals with T1, Estrogen receptor (Rattus norvegicus) (UniProt P06211+Q62986). Description: Relative binding against estrogen receptor of rat uterine cytosol by [2-4-3H] estradiol. The format is protein assay. In a few lines: (§2)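 Uterine cytosol (1 uterine equiv/mL) from immature rats primed s.c. with 1 μg E₂ for 3 days, incubated 18 h at 4 °C with [³H]E₂ (5 × 10⁻⁹ M) and test compound (10⁻⁴–10⁻⁹ M) in triplicate. Medium was Tris-HCl/EDTA/azide buffer, pH 7.4, with 7% DMF. Free ligand removed with charcoal-dextran for 20 min before scintillation counting. Results expressed relative to E₂ = 100, mean ± SD of ≥3 determinations.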

The test system of experiment [3] is Rattus norvegicus. Description: Uterotrophic effects in rats following 3 x 0.1 mg s.c. over 72h. The format is functional, Uterus. In a few lines: as §1
Experiment [4] deals with Rattus norvegicus. Description: Anti-uterotrophic effects in rats following 3 x 0.1 mg s.c. over 72h. The format is functional. In a few lines:
(§3)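 Immature female Sprague-Dawley rats (21–23 days), groups of seven to nine, given test compound suspended in 0.2 mL propylene glycol–saline (1:1 v/v) s.c. daily for 3 consecutive days, plus 1 μg E₂ per animal at a separate site. Controls got E₂ plus vehicle. Uterine wet weight taken at autopsy 24 h after the last injection. Inhibition computed as (E − C₁)(100)/(E − V).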

Experiment [5] relates to Rattus norvegicus. Description: Inhibition of E2 effects in rats by 0.1 mg s.c. The format is functional. In a few lines:
as §3

In experiment [6] the test system is Rattus norvegicus. Description: Anti-uterotrophic effects in rats following 3 x 1 mg s.c. over 72h. The format is functional. In a few lines: as §3
The subject of experiment [7] is Rattus norvegicus. Description: Inhibition of E2 effects in rats by 1 mg s.c. The format is functional. In a few lines: as §3
The subject of experiment [8] is Rattus norvegicus. Description: Estrogenicity in rats following 3 x 1 mg s.c. over 72h. The format is functional. In a few lines:
as §1

The test system of experiment [9] is Rattus norvegicus. Description: Uterotrophic effects in rats following 3 x 1 mg s.c. over 72h. The format is functional, Uterus. In a few lines: as §1
Experiment [10] concerns the target T1, Estrogen receptor (Rattus norvegicus). Description: Relative binding affinity against estrogen receptor of rat uterine cytosol by [2-4-3H] estradiol; No detectable affinity at 100 uM. In a few lines:
as §2

Each structure is given as a SMILES string. Calls of active or inactive are those of the source. The rule behind the calls is not given here.

Usually Inhibition stands for the percentage by which the read-out fell short of the control. A high value points to strong suppression. With `Oc1ccc(-c2coc(-c3ccccc3)c2-c2ccccc2)cc1`, the Estrogenic effect in [1] is listed as 100%. In [2], this compound showed an RBA of 3%. The Uterine weight turned out to be 48.9 mg in experiment [3] and 57.6 mg in experiment [4]. Besides, the Inhibition in experiment [5] worked out at 0%.

In turn, `C/C(=C(/C(=O)c1ccc(O)cc1)c1ccccc1)c1ccccc1` displayed an Estrogenic effect in experiment [1] of 83%. In addition, the RBA in experiment [2] worked out at 3.6%. Moreover, the Uterine weight was found to be 46.4 mg in [3] and 44.7 mg in [4]. The same compound returned an Inhibition in experiment [5] of 21%.

`O=C(c1ccc(O)cc1)c1c(-c2ccccc2)oc2ccccc12`: the RBA in experiment [2] is 5.3%. Moreover, the Uterine weight in experiment [6] is 50.7 mg; in [9], 16.3 mg. In experiment [7], the Inhibition came to 0%. Moreover, in experiment [8], the Estrogenic effect is recorded as 10%.

`O=C(/C(=C\c1ccccc1)c1ccccc1)c1ccc(O)cc1` returned an Estrogenic effect in experiment [1] of 33%. The RBA in [2] was 0.06%. Also, the figures for the Uterine weight in experiment [3] and in experiment [4] were 22.2 mg and 70.4 mg, respectively. Also, the Inhibition in [5] worked out at 0%.

In turn, `O=C(c1ccc(O)cc1)c1oc2cc(O)ccc2c1-c1ccc(O)cc1` registered an RBA in experiment [2] of 2.7%. Moreover, the Uterine weight worked out at 48.3 mg in experiment [6] and 26.3 mg in experiment [9]. This compound also displayed an Inhibition in experiment [7] of 23%. Also, the Estrogenic effect in [8] worked out at 31%.

The compound `C/C(=C(/C(=O)c1ccc(OCCN2CCCC2)cc1)c1ccccc1)c1ccccc1` displayed an Estrogenic effect in [1] of 38%. This compound also showed an RBA in experiment [2] of 0.008%. Also, the results for the Uterine weight in [3] and in experiment [4] were 30.6 mg and 43.1 mg, respectively. In [5], this compound registered an Inhibition of 26%.

As for `C/C(=C(\C(=O)c1ccc(OCCN2CCCC2)cc1)c1ccccc1)c1ccccc1`, in [1], the Estrogenic effect worked out at 0%. The compound further came in with an RBA in experiment [2] of 0.24%. The Uterine weight in experiment [3] was 18 mg; in experiment [4], 46.6 mg. This compound also returned an Inhibition in [5] of 16%.

In [2], `COc1ccc2c(-c3ccc(OCCN4CCCC4)cc3)c(-c3ccccc3)oc2c1` registered an RBA of 0.01%. For the same compound, the Uterine weight turned out to be 61.4 mg in experiment [6] and 35.4 mg in experiment [9]. The compound also showed an Inhibition in [7] of 0%. The Estrogenic effect in [8] came to 57%.

Take `O=C(c1ccccc1)c1c(-c2ccc(O)cc2)oc2cc(O)ccc12`: in experiment [2], the RBA is 0.72%. Moreover, the Uterine weight in experiment [6] was 43.2 mg; in [9] it was 26.6 mg. For the same compound, the Inhibition in experiment [7] was 0%. The Estrogenic effect in [8] came out at 35%.

Turning to `Oc1ccc(-c2c(-c3ccccc3)oc3cc(O)ccc23)cc1`, the RBA in experiment [2] stood at 1.6%. For the same compound, the values for the Uterine weight in [6] and in [9] were 46.5 mg and 14.6 mg, respectively. Further, the Inhibition in experiment [7] is on record as 0%. For the same compound, the Estrogenic effect in [8] amounted to 0%.

For the compound `COc1ccc2c(-c3ccc(O)cc3)c(-c3ccccc3)oc2c1`, the RBA in experiment [2] is 0.01%.

With `O=C(/C(=C/c1ccccc1)c1ccccc1)c1ccc(O)cc1`, the Estrogenic effect in experiment [1] is listed as 68%. The compound also returned an RBA in experiment [2] of 1.8%. In addition, the Uterine weight in experiment [3] amounted to 49.4 mg; in experiment [4] it was 78.1 mg. In experiment [5], this compound registered an Inhibition of 0%.

In experiment [2], `O=C(c1ccc(O)cc1)c1c(-c2ccc(O)cc2)oc2ccccc12` returned an RBA of 1.7%. Besides, the Uterine weight in experiment [6] came out at 59.3 mg; in [9] it was 13.1 mg. The compound also showed an Inhibition in [7] of 0%. In experiment [8], this compound displayed an Estrogenic effect of 0%.

The compound `c1ccc(-c2occ(-c3ccc(OCCN4CCCC4)cc3)c2-c2ccccc2)cc1` showed an Estrogenic effect in experiment [1] of 61%. Further, the values for the Uterine weight in experiment [3] and in experiment [4] were 35.6 mg and 52.1 mg, respectively. The RBA entry in experiment [10] was “inactive”. Moreover, the Inhibition in experiment [5] was determined as 0%.

In the case of `Oc1ccc(-c2c(-c3ccccc3)coc2-c2ccccc2)cc1`, in experiment [1], the Estrogenic effect came out at 0%. Besides, the RBA in [2] turned out to be 4.5%. Also, the Uterine weight in experiment [3] turned out to be 16.7 mg; in experiment [4] it was 42.8 mg. Further, the Inhibition in experiment [5] worked out at 0%.

Turning to `O=C(c1ccccc1)c1c(-c2ccc(O)cc2)oc2ccccc12`, the RBA in experiment [2] was 0.12%. Further, the Uterine weight in [6] was 47.4 mg; in [9], 13.7 mg. This compound also registered an Inhibition in experiment [7] of 0%. This compound showed an Estrogenic effect in experiment [8] of 0%.

With `Cl.O=C(c1ccccc1)c1c(-c2ccc(OCCN3CCCC3)cc2)oc2ccccc12`, in experiment [2], the RBA worked out at 0.3%. Further, the Uterine weight in experiment [6] was determined as 29.6 mg; in [9], 27.7 mg. Also, in experiment [7], the Inhibition was 58%. The Estrogenic effect in [8] is 38%.

Consider `COc1ccc(-c2c(-c3ccccc3)oc3cc(O)ccc23)cc1`, for which the RBA in [2] was 0.01%.

`c1ccc(-c2coc(-c3ccccc3)c2-c2ccc(OCCN3CCCC3)cc2)cc1` returned an Estrogenic effect in [1] of 31%. Also, in experiment [2], the RBA stood at 0.84%. In addition, the Uterine weight in experiment [3] came out at 26.4 mg; in experiment [4], 53.9 mg. In addition, in experiment [5], the Inhibition was 0%.

`Oc1ccc(-c2oc3cc(O)ccc3c2-c2ccc(O)cc2)cc1` returned an RBA in experiment [2] of 7.8%. In addition, the Uterine weight is 39.6 mg in [6] and 21.2 mg in experiment [9]. Besides, in experiment [7], the Inhibition came to 30%. In experiment [8], this compound yielded an Estrogenic effect of 22%.

For `C/C(=C(\C(=O)c1ccc(O)cc1)c1ccccc1)c1ccccc1`, the Estrogenic effect in experiment [1] stood at 0%. Also, in [2], the RBA turned out to be 0.54%. The results for the Uterine weight in experiment [3] and in experiment [4] were 19.8 mg and 47.3 mg, respectively. Moreover, the Inhibition in experiment [5] is listed as 14%.

The compound `O=C(c1ccc(OCCN2CCCC2)cc1)c1c(-c2ccccc2)oc2ccccc12` displayed an RBA in experiment [2] of 0.01%. Also, the Uterine weight is 56.1 mg in experiment [6] and 16.7 mg in experiment [9]. This compound gave an Inhibition in [7] of 0%. Further, in [8], the Estrogenic effect was determined as 0%.

`O=C(c1ccc(O)cc1)c1c(-c2ccccc2)oc2cc(O)ccc12` gave an RBA in [2] of 2.1%. Moreover, the Uterine weight in experiment [6] was 38 mg; in experiment [9], 22.4 mg. Besides, the Inhibition in experiment [7] came to 37%. In [8], this compound showed an Estrogenic effect of 25%.

The record behind these values is ChEMBL document CHEMBL1124544, “Structure-activity relationship of antiestrogens: a study using triarylbutenone, benzofuran, and triarylfuran analogues as models for triarylethylenes and triarylpropenones” (1989).
